Publication PMC6374747 (Biochemistry, 2018)
Blank lines part the entries; values can stand above or below the substance they belong to. Ends that are not written are not given here.

Assays:
[1] = ThT fluorescence aggregation assay; assay type: physicochemical; conditions: for Concentration at which amyloid-like aggregation was observed (ThT): pH 5.0, 20 mM NaOAc, 1–200 μM tested
Summary of the method: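 Peptide (199 μL; 200–1 μM at pH 5.0 in 20 mM NaOAc, or 200 μM in buffers of pH 3.0–7.0) was mixed with 1 μL ThT. Fluorescence was read at 37 °C (ex 444 nm, em 485 nm, 10 nm bandwidth) every 10 min for at least 15 h with gentle agitation. Signal was normalised to buffer plus ThT. Runs were done at least three times, each in triplicate; end point at 15 h.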

Human EBV-infected BLCs = experiment: Immunofluorescence microscopy of bioorthogonal peptides; assay type: cell-based; conditions: for Intracellular aggregation in EBV-infected BLCs (within LC3 positive vesicles): 6.2 and 25 μM (also 3.1, 12.5 μM), 48 h, serum-free, CuAAC Alexa647-azide; for Aggregates in the absence of cells (CuAAC with Alexa647-azide): serum-free medium, no cells
Summary of the method: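 Human BSM EBV-lymphoblastoid cells (1.5 × 10^6/well) were incubated with peptide (6.25 or 25 μM; medium as control) in serum-free R0 medium at 37 °C. Cytospins (5 × 10^4 cells, 28g, 3 min) were air-dried, stored at −80 °C, and PFA-fixed. Staining: anti-LC3 1:20 overnight at 4 °C, then anti-mouse FITC 1:400. Peptide was detected by CuAAC (0.064 mM CuSO4, 0.038 mM ascorbate, 0.25 mM THPTA, AF647-azide 1:160, 100 mM Tris pH 8.0, 1 h, RT, dark). DAPI mounting; fluorescence microscopy.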

[2] = tested on: marmoset EBV-BLCs and co-culture with lymphocytes; experiment: FACS-based immunotoxicity assay; assay type: cell-based, Callithrix jacchus; conditions: CellTrace-stained EBV-BLCs, 24 h, 30, 10, 3, 1 μg/mL tested
Summary of the method: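 EBV-BLCs were prestained with CellTrace for 20 min at RT and plated at 1 × 10^3 cells/well. Peptide (30, 10, 3, 1 μg/mL; medium as negative control) was added for 1 h at 37 °C, 5% CO2, in medium with 10% FCS. Freshly thawed axillary lymph node mononuclear cells from an EAE marmoset were then added at 1 × 10^5 cells/well for 24 h. Cells were stained with a live/dead marker and AnnexinV-APC, then fixed in 1% PFA/AnnexinV binding buffer. CellTrace+ and CellTrace– gates were each gated for AnnexinV and live/dead. Non-co-cultured lymphocytes served as control.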

[3] = Seeded nucleation ThT aggregation assay; assay type: physicochemical; conditions: 40 μM peptide, 200 μL, pH 5.0; seeds of 5 or 7, 3–300 ng
Summary of the method: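 Seeds were prepared by centrifuging aggregated peptide (20000g, 30 min) and homogenising the pellet in 20 mM NaOAc to an estimated 0.1 mg/mL. ThT fluorescence was followed at 37 °C (ex 444 nm, em 485 nm) in kinetic mode.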

Substance: MOG31-55(NArg3) (NATGMEVGWYRPPFSRVVHLYRNGK; UniProt Q16653 60-84, looked up, fragment) [Peptide 9]
- Aggregation of elongated MOG31–55 peptides (ThT) ([1]; pH 5.0, 37 °C, 1–200 μM): Neither 9 nor 10 aggregated

Substance: MOG31-55(Pg_Cit41&46) [Peptide 11]
- Intracellular aggregation in EBV-infected BLCs (within LC3 positive vesicles) (Human EBV-infected BLCs): small spheres
- Aggregates in the absence of cells (CuAAC with Alexa647-azide) (Human EBV-infected BLCs): large aggregates
- Concentration giving increased level of apoptosis (Annexin V) [2]: > 1000 ng/mL

Substance: MOG31-55(Pg_Cit46&Cit52) [Peptide 12]
- Intracellular aggregation in EBV-infected BLCs (within LC3 positive vesicles) (Human EBV-infected BLCs): large agglomerates
- Aggregates in the absence of cells (CuAAC with Alexa647-azide) (Human EBV-infected BLCs): large aggregates
- Concentration giving increased level of apoptosis (Annexin V) [2]: > 1000 ng/mL

Substance: MOG35-55(Arg3) (MEVGWYRPPFSRVVHLYRNGK-NH2; not fully specified; UniProt Q16653 64-84, looked up, fragment) [Peptide 1]
- Aggregation at any pH or any concentration tested (ThT) ([1]; pH 3.0–7.0 at 200 μM, 1–200 μM at pH 5.0, 37 °C): did not show any aggregation
- Aggregation kinetics on seeding (ThT) [3]: no aggregation was observed

Substance: MOG35-55(Cit41) [Peptide 2]
- Concentration at which amyloid-like aggregation was observed (ThT) ([1]; 37 °C): > 4 µM

The next lines start with the values.

- Aggregation at pH 6 compared to pH 5 (ThT) ([1]; 200 μM, 37 °C): ~3 fold
- Aggregation at pH 7 compared to pH 5 (ThT) ([1]; 200 μM, 37 °C): ~4 fold
- Concentration at which amyloid-like aggregation was observed (ThT) ([1]; 37 °C): > 4 µM
- Aggregation at a final concentration of 1 μM (ThT) ([1]; pH 5.0, 37 °C): but not at a final concentration of 1 μM
Substance: MOG35-55(Cit3) [Peptide 8]

- Concentration at which amyloid-like aggregation was observed (ThT) ([1]; 37 °C): aggregation at all concentrations tested
Substance: MOG35-55(Cit41&Cit52) [Peptide 6]

- Concentration at which amyloid-like aggregation was observed (ThT) ([1]; 37 °C): > 4 µM
- Aggregation at a final concentration of 1 μM (ThT) ([1]; pH 5.0, 37 °C): but not at a final concentration of 1 μM
Substance: MOG35-55(Cit46) [Peptide 3]
